Measurements: ChEMBL document CHEMBL1165943, “Design and synthesis of new anticancer pyrimidines with multiple-kinase inhibitory effect” (Bioorg Med Chem, 2010)

Tests used:
OVCAR-5 = assay: Growth inhibition of human OVCAR5 cells after 48 hrs by sulforhodamine B assay; format: functional, cell-based; conditions: OVCAR-5, 48 h; for CC50: read-out: LC50 (the source's name)
How it was run: (§1)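 Cells grown in RPMI 1640 with 5% FBS and 2 mM L-glutamine, seeded at 5,000–40,000 cells/well according to doubling time. After 24 h, time-zero plates are TCA-fixed. Five concentrations (10-fold or ½log dilutions, DMSO stocks) are applied for 48 h at 37 °C, 5% CO₂. Cells are TCA-fixed, SRB-stained and read at 515 nm. IC₅₀ is taken from [(Ti−Tz)/(C−Tz)]×100 = 50.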

NCI-H522 [1] = assay: Cytotoxicity against human NCI-H522 cells assessed as cell growth at 0.001 uM after 48 hrs by sulforhodamine B assay; format: functional; conditions: NCI-H522, 48 h, read-out: Activity
HCT-15 = assay: Cytotoxicity against human HCT15 cells assessed as cell growth at 0.001 uM after 48 hrs by sulforhodamine B assay; format: functional; conditions: HCT-15, 48 h, read-out: Activity
SNB-19 = assay: Cytotoxicity against human SNB19 cells assessed as cell growth at 0.001 uM after 48 hrs by sulforhodamine B assay; format: functional; conditions: SNB-19, 48 h, read-out: Activity
SNB-75 [2] = assay: Cytotoxicity against human SNB75 cells assessed as cell growth at 0.001 uM after 48 hrs by sulforhodamine B assay; format: functional; conditions: SNB-75, 48 h, read-out: Activity
LOX IMVI [3] = assay: Cytotoxicity against human LOXIMVI cells assessed as cell growth at 0.001 uM after 48 hrs by sulforhodamine B assay; format: functional; conditions: read-out: Activity
UACC-62 = assay: Cytotoxicity against human UACC62 cells assessed as cell growth at 0.001 uM after 48 hrs by sulforhodamine B assay; format: functional; conditions: UACC-62, 48 h, read-out: Activity
CAKI-1 = assay: Cytotoxicity against human Caki1 cells assessed as cell growth at 0.001 uM after 48 hrs by sulforhodamine B assay; format: functional; conditions: CAKI-1, 48 h, read-out: Activity
How it was run: (§2)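 Cells grown in RPMI 1640 with 5% FBS and 2 mM L-glutamine, seeded at 5,000–40,000 cells/well by doubling time. Time-zero plates TCA-fixed after 24 h. Five concentrations (10-fold or half-log dilutions from DMSO stock) added; 48 h at 37 °C, 5% CO2. Cold TCA fixation (final 10%, 60 min, 4 °C), 0.4% SRB stain, dye solubilized in 10 mM trizma base, A515.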

SN12C = assay: Cytotoxicity against human SN12C cells assessed as cell growth at 0.001 uM after 48 hrs by sulforhodamine B assay; format: functional; conditions: read-out: Activity
M14 = assay: Cytotoxicity against human M14 cells assessed as cell growth at 100 nM after 48 hrs by sulforhodamine B assay; format: functional; conditions: M14, 48 h, read-out: Activity
A498 = assay: Cytotoxicity against human A498 cells assessed as cell growth at 100 nM after 48 hrs by sulforhodamine B assay; format: functional; conditions: A498, 48 h, read-out: Activity; how it was run: as §2
SNB-75 [4] = assay: Cytotoxicity against human SNB75 cells assessed as cell growth at 10 uM after 48 hrs by sulforhodamine B assay; format: functional; conditions: SNB-75, 48 h, read-out: Activity
NCI-H322M [5] = assay: Cytotoxicity against human NCI-H322M cells assessed as cell growth at 0.01 uM after 48 hrs by sulforhodamine B assay; format: functional; conditions: read-out: Activity
HCT-116 = assay: Cytotoxicity against human HCT116 cells assessed as cell growth at 0.01 uM after 48 hrs by sulforhodamine B assay; format: functional; conditions: HCT-116, 48 h, read-out: Activity
HT-29 = assay: Cytotoxicity against human HT-29 cells assessed as cell growth at 0.01 uM after 48 hrs by sulforhodamine B assay; format: functional; conditions: HT-29, 48 h, read-out: Activity
KM12 = assay: Cytotoxicity against human KM12 cells assessed as cell growth at 0.01 uM after 48 hrs by sulforhodamine B assay; format: functional; conditions: KM12, 48 h, read-out: Activity
TK-10 = assay: Cytotoxicity against human TK10 cells assessed as cell growth at 10 uM after 48 hrs by sulforhodamine B assay; format: functional; conditions: TK-10, 48 h, read-out: Activity
MDA-MB-231 = assay: Cytotoxicity against human MDA-MB-231 cells assessed as cell growth at 100 nM after 48 hrs by sulforhodamine B assay; format: functional; conditions: MDA-MB-231, 48 h, read-out: Activity
EKVX = assay: Cytotoxicity against human EKVX cells assessed as cell growth at 1 uM after 48 hrs by sulforhodamine B assay; format: functional; conditions: read-out: Activity
NCI-H23 = assay: Cytotoxicity against human NCI-H23 cells assessed as cell growth at 1 uM after 48 hrs by sulforhodamine B assay; format: functional; conditions: NCI-H23, 48 h, read-out: Activity
COLO 205 = assay: Cytotoxicity against human COLO205 cells assessed as cell growth at 1 uM after 48 hrs by sulforhodamine B assay; format: functional; conditions: COLO 205, 48 h, read-out: Activity; how it was run: as §2
786-0 = assay: Cytotoxicity against human 786-0 cells assessed as cell growth at 0.01 uM after 48 hrs by sulforhodamine B assay; format: functional; conditions: 786-0, 48 h, read-out: Activity; how it was run: as §2
LOX IMVI [6] = assay: Cytotoxicity against human LOXIMVI cells assessed as cell growth at 1 uM after 48 hrs by sulforhodamine B assay; format: functional; conditions: read-out: Activity
OVCAR-3 = assay: Cytotoxicity against human OVCAR-3 cells assessed as cell growth at 1 uM after 48 hrs by sulforhodamine B assay; format: functional; conditions: OVCAR-3, 48 h, read-out: Activity
NCI/ADR-RES = assay: Cytotoxicity against human NCI/ADR-RES cells assessed as cell growth at 1 uM after 48 hrs by sulforhodamine B assay; format: functional; conditions: read-out: Activity
UO-31 = assay: Cytotoxicity against human UO31 cells assessed as cell growth at 1 uM after 48 hrs by sulforhodamine B assay; format: functional; conditions: UO-31, 48 h, read-out: Activity
[7] = Cytotoxicity against human Hs 578T cells assessed as cell growth at 1 uM after 48 hrs by sulforhodamine B assay; format: functional; conditions: read-out: Activity
NCI-H322M [8] = assay: Cytotoxicity against human NCI-H322M cells assessed as cell growth at 10 uM after 48 hrs by sulforhodamine B assay; format: functional; conditions: read-out: Activity
NCI-H522 [9] = assay: Cytotoxicity against human NCI-H522 cells assessed as cell growth at 10 uM after 48 hrs by sulforhodamine B assay; format: functional; conditions: NCI-H522, 48 h, read-out: Activity
MDA-MB-435 = assay: Growth inhibition of human MDA-MB-435 cells after 48 hrs by sulforhodamine B assay; format: functional, cell-based; conditions: MDA-MB-435, 48 h; for CC50: read-out: LC50 (the source's name); how it was run: as §1

| SMILES | GI50 (OVCAR-5) [µM] | IC50 (OVCAR-5) [µM] | TGI (OVCAR-5) [µM] | CC50 (OVCAR-5) [µM] | growth at 0.001 µM (NCI-H522 [1]) [%] | growth at 0.001 µM (HCT-15) [%] | growth at 0.001 µM (SNB-19) [%] | growth at 0.001 µM (SNB-75 [2]) [%] | growth at 0.001 µM (LOX IMVI [3]) [%] | growth at 0.001 µM (UACC-62) [%] | growth at 0.001 µM (CAKI-1) [%] | growth at 0.001 µM (SN12C) [%] | growth at 0.1 µM (M14) [%] | growth at 0.1 µM (A498) [%] | growth at 10 µM (SNB-75 [4]) [%] | growth at 0.01 µM (NCI-H322M [5]) [%] | growth at 0.01 µM (HCT-116) [%] | growth at 0.01 µM (HT-29) [%] | growth at 0.01 µM (KM12) [%] | growth at 10 µM (TK-10) [%] | other results |
| --- | --- | --- | --- | --- | --- | --- | --- | --- | --- | --- | --- | --- | --- | --- | --- | --- | --- | --- | --- | --- | --- |
| CC(=O)Nc1cccc(-c2ccc(-c3ccnc(NC(=O)Nc4cc(C(F)(F)F)cc(C(F)(F)F)c4)n3)cn2)c1.Cl | 11.8 | 11.8 | 24.5 | 50.8 | 86 | 96 | 95 | 57 | 95 | 93 | 108 | 94 | 92 | 64 | -57 | 88 | 85 | 100 | 99 | -54 | growth at 0.1 µM (MDA-MB-231): 77%; growth at 1 µM (EKVX): -20%; growth at 1 µM (NCI-H23): -16%; growth at 1 µM (COLO 205): 52%; growth at 0.01 µM (786-0): 98%; growth at 1 µM (LOX IMVI [6]): -40%; growth at 1 µM (OVCAR-3): -52%; growth at 1 µM (NCI/ADR-RES): 17%; growth at 1 µM (UO-31): 48%; growth at 1 µM [7]: 43%; growth at 10 µM (NCI-H322M [8]): -62%; growth at 10 µM (NCI-H522 [9]): -73%; GI50 (MDA-MB-435): 2310 nM; IC50 (MDA-MB-435): 2310 nM; TGI (MDA-MB-435): 6.8 µM; CC50 (MDA-MB-435): > 100 µM |
| CC(=O)c1ccccc1-c1ccc(-c2ccnc(NC(=O)Nc3cc(N4CCOCC4)cc(C(F)(F)F)c3)n2)cn1 | > 100 | > 100 | > 100 | > 100 | 91 | 98 | 98 | 88 | 104 | 94 | 97 | 93 | 77 | 72 | -45 | 108 | 95 | 105 | 98 | 27 | growth at 0.1 µM (MDA-MB-231): 84%; growth at 1 µM (EKVX): 63%; growth at 1 µM (NCI-H23): 52%; growth at 1 µM (COLO 205): 106%; growth at 0.01 µM (786-0): 100%; growth at 1 µM (LOX IMVI [6]): 54%; growth at 1 µM (OVCAR-3): 70%; growth at 1 µM (NCI/ADR-RES): 50%; growth at 1 µM (UO-31): 82%; growth at 1 µM [7]: 22%; growth at 10 µM (NCI-H322M [8]): 80%; growth at 10 µM (NCI-H522 [9]): 40%; GI50 (MDA-MB-435): > 100000 nM; IC50 (MDA-MB-435): > 100000 nM; TGI (MDA-MB-435): > 100 µM; CC50 (MDA-MB-435): > 100 µM |
